Experimental data from ChEMBL document CHEMBL3808340, “Development of Novel 1,2,3,4-Tetrahydroquinoline Scaffolds as Potent NF-κB Inhibitors and Cytotoxic Agents” (ACS Med Chem Lett, 2016).

Experiments:
[1] = Cytotoxicity against human NUGC3 cells after 72 hrs by sulforhodamine B assay; assay type: functional; conditions: NUGC-3, 72 h
Outline: (§1)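 Sulforhodamine B staining following the NCI (USA) protocol was used to estimate cell number indirectly in six human cancer lines. GI50 is the concentration giving a 50% decrease in net cell growth, reported as the mean of three experiments.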

ACHN = assay: Cytotoxicity against human ACHN cells after 72 hrs by sulforhodamine B assay; assay type: functional; outline: as §1
[2] = Cytotoxicity against human HCT15 cells after 72 hrs by sulforhodamine B assay; assay type: functional; conditions: HCT-15, 72 h; outline: as §1
MDA-MB-231 = assay: Cytotoxicity against human MDA-MB-231 cells after 72 hrs by sulforhodamine B assay; assay type: functional; conditions: MDA-MB-231, 72 h; outline: as §1
Homo sapiens [3] = organism: Homo sapiens; assay: Potency index, ratio of PDTC IC50 to compound IC50 for LPS-induced NFkappaB (unknown origin) transcriptional activity expressed in mouse RAW264.7 cells; assay type: cell-based
Homo sapiens [4] = organism: Homo sapiens; assay: Potency index, ratio of KL-1156 IC50 to compound IC50 for LPS-induced NFkappaB (unknown origin) transcriptional activity expressed in mouse RAW264.7 cells; assay type: cell-based
[5] = Inhibition of LPS-induced NFkappaB (unknown origin) transcriptional activity expressed in mouse RAW264.7 cells incubated for 16 hrs by SEAP based reporter gene assay; assay type: cell-based; conditions: RAW264.7, 16 h
[6] = Cytotoxicity against human PC3 cells after 72 hrs by sulforhodamine B assay; assay type: functional; conditions: PC-3, 72 h; outline: as §1
RAW264.7 = assay: Inhibition of LPS-induced NFkappaB (unknown origin) transcriptional activity expressed in mouse RAW264.7 cells at 100 uM incubated for 16 hrs by SEAP based reporter gene assay relative to control; assay type: cell-based
NCI-H23 = assay: Cytotoxicity against human NCI-H23 cells after 72 hrs by sulforhodamine B assay; assay type: functional; conditions: NCI-H23, 72 h; outline: as §1

In the case of `O=C(Nc1ccccc1O)C1CCc2ccccc2N1C(=O)c1ccccc1` (stereo not given), the GI50 [1] is reported as 3.78 µM, the GI50 (ACHN) is reported as 4.26 µM and the GI50 [2] is reported as 3.83 µM. For the same molecule, the GI50 (MDA-MB-231) was 4.21 µM, the Ratio IC50 (Homo sapiens [3]) was 26 and the Ratio IC50 (Homo sapiens [4]) was 37. The IC50 [5] was 1.4 µM, the GI50 [6] was 5.69 µM and the inhibition (RAW264.7) was greater than 100%. It also gave a GI50 (NCI-H23) of 3.49 µM.
